Reference: ChEMBL document CHEMBL2157922, “Synthesis and antifungal activity of diverse C-2 pyridinyl and pyridinylvinyl substituted quinolines” (2012)
Values after ≈ are worked out from the molar mass of the structure shown.

What was measured:
Candida albicans [1] = test: Antifungal activity against Candida albicans CCC 129 after 48 hrs by broth microdilution technique; format: functional; conditions: CCC 129, 48 h
Nannizzia gypsea = test: Antifungal activity against Microsporum gypseum CCC 115 after 48 hrs by broth microdilution technique; format: functional; conditions: CCC 115, 48 h
Summary of the method: (§1)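 Moulds and dermatophytes were run by CLSI broth microdilution in MOPS-buffered RPMI-1640 at pH 7.0. Aspergillus was incubated at 30 °C and dermatophytes at 28–30 °C, in a moist, dark chamber. MIC100, the lowest concentration with no visible growth, was read visually at a time set by growth of the control fungus.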

Cryptococcus neoformans [2] = test: Antifungal activity against Cryptococcus neoformans IM 983040 after 48 hrs by broth microdilution technique; format: functional; conditions: IM 983040, 48 h
Summary of the method: (§2)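 C. neoformans was tested by 96-well RPMI-1640 microdilution, with DMSO-matched growth and sterility control wells. Plates were incubated 48 h at 30 °C in a moist, dark chamber and read at OD405. % inhibition = 100 − (CTW − SCW)/(GCW − SCW), in duplicate. For the clinical isolates, MIC80 and MIC50 are the lowest concentrations giving 80% and 50% inhibition.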

Candida albicans [3] = test: Antifungal activity against Candida albicans ATCC 10231 at 31.2 ug/ml after 24 hrs; format: functional; conditions: ATCC 10231, 24 h
Summary of the method: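 C. albicans was grown in 96-well RPMI-1640 broth microdilution with compound wells diluted from DMSO stocks. Growth wells with matched DMSO and sterility wells were included. After 24 h at 30 °C in a moist, dark chamber, OD405 was read. % inhibition = 100 − (CTW − SCW)/(GCW − SCW) OD, done in duplicate.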

Aspergillus fumigatus = test: Antifungal activity against Aspergillus fumigatus ATCC 26934 after 48 hrs by broth microdilution technique; format: functional; conditions: ATCC 26934, 48 h; summary of the method: as §1
Candida albicans [4] = test: Antifungal activity against Candida albicans CCC 125 after 48 hrs by broth microdilution technique; format: functional; conditions: CCC 125, 48 h
Trichophyton rubrum = test: Antifungal activity against Trichophyton rubrum CCC 113 after 48 hrs by broth microdilution technique; format: functional; conditions: CCC 113, 48 h
Pichia kudriavzevii = test: Antifungal activity against Candida krusei CCC 117 after 48 hrs by broth microdilution technique; format: functional; conditions: CCC 117, 48 h
Nakaseomyces glabratus = test: Antifungal activity against Candida glabrata CCC 115 after 48 hrs by broth microdilution technique; format: functional; conditions: CCC 115, 48 h
Cryptococcus neoformans [5] = test: Antifungal activity against Cryptococcus neoformans ATCC 32264 after 48 hrs by broth microdilution technique; format: functional; conditions: ATCC 32264, 48 h
Summary of the method: (§3)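 Yeasts were tested by CLSI broth microdilution in RPMI-1640 buffered to pH 7.0 with MOPS, with compound from 250 down to 0.98 in DMSO stocks. Trays were held at 30 °C in a moist, dark chamber. MIC100, the lowest concentration giving total visual inhibition against the growth control, was read by eye at 48 h.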

Cryptococcus neoformans [6] = test: Antifungal activity against Cryptococcus neoformans IM 972751 after 48 hrs by broth microdilution technique; format: functional; conditions: IM 972751, 48 h; summary of the method: as §2
Candida tropicalis = test: Antifungal activity against Candida tropicalis CCC 131 after 48 hrs by broth microdilution technique; format: functional; conditions: CCC 131, 48 h
[7] = system: Trichophyton mentagrophytes; test: Antifungal activity against Trichophyton mentagrophytes ATCC 9972 after 48 hrs by broth microdilution technique; format: functional; conditions: ATCC 9972, 48 h; summary of the method: as §1
Cryptococcus neoformans [8] = test: Antifungal activity against Cryptococcus neoformans IM 00319 after 48 hrs by broth microdilution technique; format: functional; conditions: IM 00319, 48 h; summary of the method: as §2
Aspergillus flavus = test: Antifungal activity against Aspergillus flavus ATCC 9170 after 48 hrs by broth microdilution technique; format: functional; conditions: ATCC 9170, 48 h; summary of the method: as §1
Candida albicans [9] = test: Antifungal activity against Candida albicans CCC 130 after 24 hrs by broth microdilution technique; conditions: CCC 130, 24 h
Cryptococcus neoformans [10] = test: Antifungal activity against Cryptococcus neoformans IM 972724 after 48 hrs by broth microdilution technique; format: functional; conditions: IM 972724, 48 h; summary of the method: as §2
Candida parapsilosis = test: Antifungal activity against Candida parapsilosis CCC 124 after 48 hrs by broth microdilution technique; format: functional; conditions: Lodderomyces parapsilosis, CCC 124, 48 h
Candida albicans [11] = test: Antifungal activity against Candida albicans CCC 128 after 48 hrs by broth microdilution technique; format: functional; conditions: CCC 128, 48 h
Cryptococcus neoformans [12] = test: Antifungal activity against Cryptococcus neoformans IM 983036 after 48 hrs by broth microdilution technique; format: functional; conditions: IM 983036, 48 h; summary of the method: as §2
Candida albicans [13] = test: Antifungal activity against Candida albicans CCC 127 after 48 hrs by broth microdilution technique; format: functional; conditions: CCC 127, 48 h
Cryptococcus neoformans [14] = test: Antifungal activity against Cryptococcus neoformans ATCC 32264 at 31.2 ug/ml after 48 hrs; format: functional; conditions: ATCC 32264, 48 h; summary of the method: as §2
Cryptococcus neoformans [15] = test: Antifungal activity against Cryptococcus neoformans IM 042074 after 48 hrs by broth microdilution technique; format: functional; conditions: IM 042074, 48 h; summary of the method: as §2
Aspergillus niger = test: Antifungal activity against Aspergillus niger ATCC 9029 after 48 hrs by broth microdilution technique; format: functional; conditions: ATCC 9029, 48 h; summary of the method: as §1
Candida albicans [16] = test: Antifungal activity against Candida albicans ATCC 10231 after 48 hrs by broth microdilution technique; format: functional; conditions: ATCC 10231, 48 h; summary of the method: as §3
Candida albicans [17] = test: Antifungal activity against Candida albicans CCC 130 after 48 hrs by broth microdilution technique; format: functional; conditions: CCC 130, 48 h
Saccharomyces cerevisiae = test: Antifungal activity against Saccharomyces cerevisiae ATCC 9763 after 48 hrs by broth microdilution technique; format: functional; conditions: ATCC 9763, 48 h; summary of the method: as §3
Candida albicans [18] = test: Antifungal activity against Candida albicans CCC 126 after 48 hrs by broth microdilution technique; format: functional; conditions: CCC 126, 48 h

Compound: Fc1ccc2nc(/C=C/c3ccccn3)ccc2c1
- MIC50 (Candida albicans [1]): 31.2 µg/mL (≈ 125 µM)
- MIC80 (Candida albicans [1]): 62.5 µg/mL (≈ 250 µM)
- MFC (Nannizzia gypsea): > 250 µg/mL
- MIC (Nannizzia gypsea): 125 µg/mL (≈ 499 µM)
- MIC50 (Cryptococcus neoformans [2]): 31.2 µg/mL (≈ 125 µM)
- MIC80 (Cryptococcus neoformans [2]): 62.5 µg/mL (≈ 250 µM)
- inhibition at 31.2 µg/mL (Candida albicans [3]): 80%
- MFC (Aspergillus fumigatus): > 250 µg/mL
- MIC (Aspergillus fumigatus): 250 µg/mL (≈ 999 µM)
- MIC50 (Candida albicans [4]): 15.6 µg/mL (≈ 62.3 µM)
- MIC80 (Candida albicans [4]): 31.2 µg/mL (≈ 125 µM)
- MFC (Trichophyton rubrum): > 250 µg/mL
- MIC (Trichophyton rubrum): 125 µg/mL (≈ 499 µM)
- MIC50 (Pichia kudriavzevii): 15.6 µg/mL (≈ 62.3 µM)
- MIC80 (Pichia kudriavzevii): 31.2 µg/mL (≈ 125 µM)
- MIC50 (Nakaseomyces glabratus): 15.6 µg/mL (≈ 62.3 µM)
- MIC80 (Nakaseomyces glabratus): 31.2 µg/mL (≈ 125 µM)
- MFC (Cryptococcus neoformans [5]): > 250 µg/mL
- MIC (Cryptococcus neoformans [5]): 125 µg/mL (≈ 499 µM)
- MIC50 (Cryptococcus neoformans [5]): 15.6 µg/mL (≈ 62.3 µM)
- MIC80 (Cryptococcus neoformans [5]): 31.2 µg/mL (≈ 125 µM)
- MIC50 (Cryptococcus neoformans [6]): 15.6 µg/mL (≈ 62.3 µM)
- MIC80 (Cryptococcus neoformans [6]): 31.2 µg/mL (≈ 125 µM)
- MIC50 (Candida tropicalis): 62.5 µg/mL (≈ 250 µM)
- MIC80 (Candida tropicalis): 125 µg/mL (≈ 499 µM)
- MFC [7]: > 250 µg/mL
- MIC [7]: 125 µg/mL (≈ 499 µM)
- MIC50 (Cryptococcus neoformans [8]): 15.6 µg/mL (≈ 62.3 µM)
- MIC80 (Cryptococcus neoformans [8]): 62.5 µg/mL (≈ 250 µM)
- MFC (Aspergillus flavus): > 250 µg/mL
- MIC (Aspergillus flavus): 250 µg/mL (≈ 999 µM)
- MIC50 (Candida albicans [9]): 15.6 µg/mL (≈ 62.3 µM)
- MIC50 (Cryptococcus neoformans [10]): 31.2 µg/mL (≈ 125 µM)
- MIC80 (Cryptococcus neoformans [10]): 62.5 µg/mL (≈ 250 µM)
- MIC50 (Candida parapsilosis): 7.8 µg/mL (≈ 31.2 µM)
- MIC80 (Candida parapsilosis): 15.6 µg/mL (≈ 62.3 µM)
- MIC50 (Candida albicans [11]): 31.2 µg/mL (≈ 125 µM)
- MIC80 (Candida albicans [11]): 62.5 µg/mL (≈ 250 µM)
- MIC50 (Cryptococcus neoformans [12]): 31.2 µg/mL (≈ 125 µM)
- MIC80 (Cryptococcus neoformans [12]): 62.5 µg/mL (≈ 250 µM)
- MIC50 (Candida albicans [13]): 31.2 µg/mL (≈ 125 µM)
- MIC80 (Candida albicans [13]): 62.5 µg/mL (≈ 250 µM)
- inhibition at 31.2 µg/mL (Cryptococcus neoformans [14]): 80%
- MIC50 (Cryptococcus neoformans [15]): 15.6 µg/mL (≈ 62.3 µM)
- MIC80 (Cryptococcus neoformans [15]): 62.5 µg/mL (≈ 250 µM)
- MIC (Aspergillus niger): > 250 µg/mL
- MFC (Candida albicans [16]): > 250 µg/mL
- MIC (Candida albicans [16]): 125 µg/mL (≈ 499 µM)
- MIC50 (Candida albicans [16]): 15.6 µg/mL (≈ 62.3 µM)
- MIC80 (Candida albicans [16]): 31.2 µg/mL (≈ 125 µM)
- MIC80 (Candida albicans [17]): 31.2 µg/mL (≈ 125 µM)
- MFC (Saccharomyces cerevisiae): > 250 µg/mL
- MIC (Saccharomyces cerevisiae): 250 µg/mL (≈ 999 µM)
- MIC50 (Candida albicans [18]): 62.5 µg/mL (≈ 250 µM)
- MIC80 (Candida albicans [18]): 62.5 µg/mL (≈ 250 µM)
